Source: ChEMBL document CHEMBL5303300, “EUbOPEN Chemogenomics Library - Multiplex” (2023)
Several values for one entry are separate records, joined by “and”; a condition that tells them apart may be missing. Equal entries are not always repeated.

System: HEK-293T
Test: Multiplex assay against HEK293T
Format: toxicity, cell-based
Conditions: human, number of replicates 2
In short: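 Four dyes were applied at seeding to live cells: Hoechst33342, BioTracker Green Microtubule Cytoskeleton Dye, MitoTracker Red and Annexin V Alexa Fluor 680. Imaging after compound addition used a CQ1 microscope at 37°C and 5% CO2. CellPathfinder machine-learning gating then sorted cells into Hoechst high-intensity objects or normal cells, normal cells into healthy, pyknosed or fragmented nuclei, and pyknosed cells into mitotic or apoptotic, with tubulin, mitochondrial-mass and membrane-permeability phenotypes given as per cents of healthy-nucleus cells.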

[1] = 12 h, 1 µM, compound concentration 1 uM
[2] = 12 h, 10 µM, compound concentration 10 uM
[3] = 24 h, 1 µM, compound concentration 1 uM
[4] = 24 h, 10 µM, compound concentration 10 uM
[5] = 48 h, 1 µM, compound concentration 1 uM
[6] = 48 h, 10 µM, compound concentration 10 uM

COc1cc(Nc2cnc(C#N)c(O[C@H](C)CN(C)C)n2)ncc1-c1cnn(C)c1
Population Apoptotic (%) [1]: 43% and 40%
Population Fragmented Nuclei (%) [1]: 3%
Population Healthy Nuclei (%) [1]: 78% and 82%
Population Hoechst High Intensity Objects (%) [1]: 4% and 7%
Population Membrane Permeable-Phenotype (%) [1]: 5% and 3%
Population Mitochondria Different-Phenotype (%) [1]: 19% and 14%
Population Mitotic Cells (%) [1]: 56% and 59%
Population Normal (%) [1]: 95% and 92%
Population Pyknosed Nuclei (%) [1]: 18% and 14%
Population Tubulin-Different-Phenotype (%) [1]: 54% and 50%
Total Cell Count [1]: 593 and 622
Population Apoptotic (%) [2]: 59% and 57%
Population Fragmented Nuclei (%) [2]: 2%
Population Healthy Nuclei (%) [2]: 62% and 75%
Population Hoechst High Intensity Objects (%) [2]: 6% and 4%
Population Membrane Permeable-Phenotype (%) [2]: 5% and 3%
Population Mitochondria Different-Phenotype (%) [2]: 45% and 52%
Population Mitotic Cells (%) [2]: 40% and 43%
Population Normal (%) [2]: 93% and 95%
Population Pyknosed Nuclei (%) [2]: 35% and 21%
Population Tubulin-Different-Phenotype (%) [2]: 87% and 90%
Total Cell Count [2]: 383 and 486
Population Apoptotic (%) [3]: 28% and 26%
Population Fragmented Nuclei (%) [3]: 5%
Population Healthy Nuclei (%) [3]: 84% and 80%
Population Hoechst High Intensity Objects (%) [3]: 8% and 7%
Population Membrane Permeable-Phenotype (%) [3]: 4%
Population Mitochondria Different-Phenotype (%) [3]: 11% and 14%
Population Mitotic Cells (%) [3]: 71% and 73%
Population Normal (%) [3]: 91% and 92%
Population Pyknosed Nuclei (%) [3]: 9% and 13%
Population Tubulin-Different-Phenotype (%) [3]: 46% and 41%
Total Cell Count [3]: 801 and 735
Population Apoptotic (%) [4]: 63% and 69%
Population Fragmented Nuclei (%) [4]: 2% and 3%
Population Healthy Nuclei (%) [4]: 76% and 78%
Population Hoechst High Intensity Objects (%) [4]: 9% and 10%
Population Membrane Permeable-Phenotype (%) [4]: 3% and 4%
Population Mitochondria Different-Phenotype (%) [4]: 47% and 42%
Population Mitotic Cells (%) [4]: 36% and 30%
Population Normal (%) [4]: 90% and 89%
Population Pyknosed Nuclei (%) [4]: 20% and 18%
Population Tubulin-Different-Phenotype (%) [4]: 85% and 82%
Total Cell Count [4]: 524 and 415
Population Apoptotic (%) [5]: 31% and 47%
Population Fragmented Nuclei (%) [5]: 9% and 7%
Population Healthy Nuclei (%) [5]: 79% and 80%
Population Hoechst High Intensity Objects (%) [5]: 9% and 8%
Population Membrane Permeable-Phenotype (%) [5]: 6% and 8%
Population Mitochondria Different-Phenotype (%) [5]: 8% and 11%
Population Mitotic Cells (%) [5]: 68% and 52%
Population Normal (%) [5]: 90% and 91%
Population Pyknosed Nuclei (%) [5]: 10% and 12%
Population Tubulin-Different-Phenotype (%) [5]: 39% and 46%
Total Cell Count [5]: 1105 and 1012
Population Apoptotic (%) [6]: 71% and 67%
Population Fragmented Nuclei (%) [6]: 3%
Population Healthy Nuclei (%) [6]: 44% and 52%
Population Hoechst High Intensity Objects (%) [6]: 12% and 11%
Population Membrane Permeable-Phenotype (%) [6]: 4%
Population Mitochondria Different-Phenotype (%) [6]: 69% and 77%
Population Mitotic Cells (%) [6]: 28% and 32%
Population Normal (%) [6]: 87% and 88%
Population Pyknosed Nuclei (%) [6]: 52% and 43%
Population Tubulin-Different-Phenotype (%) [6]: 81% and 89%
Total Cell Count [6]: 374 and 473

CC(C)S(=O)(=O)c1ccccc1Nc1nc(N[C@@H]2CCCN(CCCCCCCNC(=O)COc3cccc4c3C(=O)N(C3CCC(=O)N(C)C3=O)C4=O)C2)ncc1Cl (some centres not stated)
Population Apoptotic (%) [1]: 55% and 78%
Population Fragmented Nuclei (%) [1]: 6% and 3%
Population Healthy Nuclei (%) [1]: 84% and 81%
Population Hoechst High Intensity Objects (%) [1]: 11%
Population Membrane Permeable-Phenotype (%) [1]: 0%
Population Mitochondria Different-Phenotype (%) [1]: 39% and 45%
Population Mitotic Cells (%) [1]: 44% and 21%
Population Normal (%) [1]: 88%
Population Pyknosed Nuclei (%) [1]: 8% and 14%
Population Tubulin-Different-Phenotype (%) [1]: 56% and 62%
Total Cell Count [1]: 479 and 318
Population Apoptotic (%) [2]: 60% and 74%
Population Fragmented Nuclei (%) [2]: 3%
Population Healthy Nuclei (%) [2]: 69% and 72%
Population Hoechst High Intensity Objects (%) [2]: 18% and 14%
Population Membrane Permeable-Phenotype (%) [2]: 2% and 3%
Population Mitochondria Different-Phenotype (%) [2]: 76%
Population Mitotic Cells (%) [2]: 39% and 25%
Population Normal (%) [2]: 81% and 85%
Population Pyknosed Nuclei (%) [2]: 26% and 24%
Population Tubulin-Different-Phenotype (%) [2]: 49% and 77%
Total Cell Count [2]: 464 and 428
Population Apoptotic (%) [3]: 48% and 83%
Population Fragmented Nuclei (%) [3]: 2% and 4%
Population Healthy Nuclei (%) [3]: 90% and 85%
Population Hoechst High Intensity Objects (%) [3]: 7%
Population Membrane Permeable-Phenotype (%) [3]: 0%
Population Mitochondria Different-Phenotype (%) [3]: 20% and 21%
Population Normal (%) [3]: 92%
Population Pyknosed Nuclei (%) [3]: 7% and 10%
Population Tubulin-Different-Phenotype (%) [3]: 40%
Total Cell Count [3]: 702 and 488
Population Apoptotic (%) [4]: 82%
Population Fragmented Nuclei (%) [4]: 4% and 5%
Population Healthy Nuclei (%) [4]: 78%
Population Hoechst High Intensity Objects (%) [4]: 18% and 16%
Population Membrane Permeable-Phenotype (%) [4]: 0% and 1%
Population Mitochondria Different-Phenotype (%) [4]: 80% and 91%
Population Mitotic Cells (%) [4]: 17%
Population Normal (%) [4]: 81% and 83%
Population Pyknosed Nuclei (%) [4]: 17% and 16%
Population Tubulin-Different-Phenotype (%) [4]: 90% and 92%
Total Cell Count [4]: 438 and 432
Population Apoptotic (%) [5]: 40% and 66%
Population Fragmented Nuclei (%) [5]: 8% and 4%
Population Healthy Nuclei (%) [5]: 85%
Population Hoechst High Intensity Objects (%) [5]: 8% and 7%
Population Membrane Permeable-Phenotype (%) [5]: 2% and 1%
Population Mitochondria Different-Phenotype (%) [5]: 7% and 11%
Population Mitotic Cells (%) [5]: 60% and 33%
Population Normal (%) [5]: 91% and 92%
Population Pyknosed Nuclei (%) [5]: 5% and 9%
Population Tubulin-Different-Phenotype (%) [5]: 26% and 27%
Total Cell Count [5]: 1045 and 630
Population Apoptotic (%) [6]: 81% and 86%
Population Fragmented Nuclei (%) [6]: 5%
Population Healthy Nuclei (%) [6]: 82% and 78%
Population Hoechst High Intensity Objects (%) [6]: 17% and 20%
Population Membrane Permeable-Phenotype (%) [6]: 0%
Population Mitochondria Different-Phenotype (%) [6]: 46% and 78%
Population Mitotic Cells (%) [6]: 18% and 14%
Population Normal (%) [6]: 82% and 79%
Population Pyknosed Nuclei (%) [6]: 11% and 16%
Population Tubulin-Different-Phenotype (%) [6]: 57% and 65%
Total Cell Count [6]: 458 and 378

CCCNc1ccc2ncc(-c3ccncc3)n2n1
Population Apoptotic (%) [1]: 56% and 50%
Population Fragmented Nuclei (%) [1]: 3% and 4%
Population Healthy Nuclei (%) [1]: 81% and 85%
Population Hoechst High Intensity Objects (%) [1]: 7% and 8%
Population Membrane Permeable-Phenotype (%) [1]: 2%
Population Mitochondria Different-Phenotype (%) [1]: 26% and 15%
Population Mitotic Cells (%) [1]: 43% and 49%
Population Normal (%) [1]: 92% and 91%
Population Pyknosed Nuclei (%) [1]: 14% and 9%
Population Tubulin-Different-Phenotype (%) [1]: 64% and 54%
Total Cell Count [1]: 500 and 609
Population Apoptotic (%) [2]: 55% and 50%
Population Fragmented Nuclei (%) [2]: 4% and 5%
Population Healthy Nuclei (%) [2]: 89% and 87%
Population Hoechst High Intensity Objects (%) [2]: 6% and 5%
Population Membrane Permeable-Phenotype (%) [2]: 2% and 1%
Population Mitochondria Different-Phenotype (%) [2]: 32% and 26%
Population Mitotic Cells (%) [2]: 44% and 50%
Population Normal (%) [2]: 93% and 94%
Population Pyknosed Nuclei (%) [2]: 6% and 7%
Population Tubulin-Different-Phenotype (%) [2]: 62% and 61%
Total Cell Count [2]: 481 and 583
Population Apoptotic (%) [3]: 60% and 48%
Population Fragmented Nuclei (%) [3]: 5% and 7%
Population Healthy Nuclei (%) [3]: 88% and 86%
Population Hoechst High Intensity Objects (%) [3]: 11% and 15%
Population Membrane Permeable-Phenotype (%) [3]: 3% and 2%
Population Mitochondria Different-Phenotype (%) [3]: 17% and 6%
Population Mitotic Cells (%) [3]: 39% and 51%
Population Normal (%) [3]: 88% and 84%
Population Pyknosed Nuclei (%) [3]: 6%
Population Tubulin-Different-Phenotype (%) [3]: 47% and 48%
Total Cell Count [3]: 684 and 692
Population Apoptotic (%) [4]: 66% and 48%
Population Fragmented Nuclei (%) [4]: 2% and 4%
Population Healthy Nuclei (%) [4]: 87%
Population Hoechst High Intensity Objects (%) [4]: 8% and 9%
Population Membrane Permeable-Phenotype (%) [4]: 1%
Population Mitochondria Different-Phenotype (%) [4]: 41% and 35%
Population Mitotic Cells (%) [4]: 33% and 51%
Population Normal (%) [4]: 91% and 90%
Population Pyknosed Nuclei (%) [4]: 9% and 8%
Population Tubulin-Different-Phenotype (%) [4]: 64% and 66%
Total Cell Count [4]: 490 and 643
Population Apoptotic (%) [5]: 52% and 37%
Population Fragmented Nuclei (%) [5]: 14%
Population Healthy Nuclei (%) [5]: 80% and 81%
Population Hoechst High Intensity Objects (%) [5]: 16% and 21%
Population Membrane Permeable-Phenotype (%) [5]: 3% and 1%
Population Mitochondria Different-Phenotype (%) [5]: 5% and 6%
Population Mitotic Cells (%) [5]: 47% and 62%
Population Normal (%) [5]: 83% and 78%
Population Pyknosed Nuclei (%) [5]: 4%
Population Tubulin-Different-Phenotype (%) [5]: 33% and 47%
Total Cell Count [5]: 935 and 824
Population Apoptotic (%) [6]: 55% and 68%
Population Fragmented Nuclei (%) [6]: 4% and 3%
Population Healthy Nuclei (%) [6]: 82% and 86%
Population Hoechst High Intensity Objects (%) [6]: 15% and 8%
Population Membrane Permeable-Phenotype (%) [6]: 2% and 1%
Population Mitochondria Different-Phenotype (%) [6]: 49% and 55%
Population Mitotic Cells (%) [6]: 44% and 31%
Population Normal (%) [6]: 84% and 91%
Population Pyknosed Nuclei (%) [6]: 13% and 9%
Population Tubulin-Different-Phenotype (%) [6]: 70% and 66%
Total Cell Count [6]: 503 and 413
